Measurements taken from ChEMBL document CHEMBL4190234, “Design, synthesis and anticancer activity of new monastrol analogues bearing 1,3,4-oxadiazole moiety” (Eur J Med Chem, 2017).

Tests used:
HL-60(TB) [1] = test: Growth inhibition of human HL-60(TB) cells incubated for 24 hrs by MTT assay; type: functional, cell-based; details: HL-60, 24 h
Method in brief: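 Cells at 1.2-1.8×10^4 cells/ml in DMEM with 10% FBS, 10 µg/ml insulin and 1% penicillin/streptomycin, plated overnight at 37°C. Serial 10-fold dilutions added to 0.01–100 µM final, medium as negative control, 24 h. MTT (5 mg/ml) added for 4 h, formazan dissolved in acid-isopropanol, A490 read. Eight separate experiments; percent viable cells used to derive IC50.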

MOLT-4 [2] = test: Potency index, ratio of monastrol IC50 to compound IC50 for human MOLT4 cells; type: functional
MOLT-4 [3] = test: Cell cycle arrest in human MOLT4 cells assessed as accumulation of apoptotic cells in pre-G phase at 0.16 uM after 24 hrs by propidium iodide staining based flow cytometry (reference value: 0.88%); type: functional
Method in brief: (§1)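 MOLT-4 cells (1×10^6) exposed 24 h to 0.160 or 0.430 μM test agent, DMSO (0.002%) control; trypsinized, washed in ice-cold PBS, fixed in ice-cold 70% ethanol ≥2 h at 4°C, washed, stained with propidium iodide DNA kit; cell cycle distribution (pre-G, G0/G1, S, G2/M) by flow cytometry.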

MOLT-4 [4] = test: Cell cycle arrest in human MOLT4 cells assessed as accumulation at G0/G1 phase at 0.16 uM after 24 hrs by propidium iodide staining based flow cytometry (reference value: 74.22%); type: functional; method in brief: as §1
MOLT-4 [5] = test: Cell cycle arrest in human MOLT4 cells assessed as accumulation at G2/M phase at 0.16 uM after 24 hrs by propidium iodide staining based flow cytometry (reference value: 4.35%); type: functional; method in brief: as §1
MOLT-4 [6] = test: Cell cycle arrest in human MOLT4 cells assessed as accumulation at S phase at 0.16 uM after 24 hrs by propidium iodide staining based flow cytometry (reference value: 20.55%); type: functional; method in brief: as §1
MOLT-4 [7] = test: Induction of apoptosis in human MOLT4 cells assessed as live cells at 0.16 uM after 24 hrs by Annexin V-FITC/propidium iodide staining based flow cytometry (reference value: 99.12%); type: functional
MOLT-4 [8] = test: Induction of apoptosis in human MOLT4 cells assessed as early apoptotic cells at 0.16 uM after 24 hrs by Annexin V-FITC/propidium iodide staining based flow cytometry (reference value: 0.53%); type: functional
MOLT-4 [9] = test: Induction of apoptosis in human MOLT4 cells assessed as late apoptotic cells at 0.16 uM after 24 hrs by Annexin V-FITC/propidium iodide staining based flow cytometry (reference value: 0.24%); type: functional
MOLT-4 [10] = test: Induction of apoptosis in human MOLT4 cells assessed as necrotic cells at 0.16 uM after 24 hrs by Annexin V-FITC/propidium iodide staining based flow cytometry (reference value: 0.11%); type: functional
MOLT-4 [11] = test: Induction of apoptosis in human MOLT4 cells assessed as increase in apoptotic cells at 0.16 uM after 24 hrs by Annexin V-FITC/propidium iodide staining based flow cytometry relative to control; type: functional
HL-60(TB) [12] = test: Potency index, ratio of monastrol IC50 to compound IC50 for human HL-60(TB) cells; type: functional
HL-60(TB) [13] = test: Cell cycle arrest in human HL-60(TB) cells assessed as accumulation of apoptotic cells in pre-G phase at 0.112 uM after 24 hrs by propidium iodide staining based flow cytometry (reference value: 1.44%); type: functional
HL-60(TB) [14] = test: Cell cycle arrest in human HL-60(TB) cells assessed as accumulation at G0/G1 phase at 0.112 uM after 24 hrs by propidium iodide staining based flow cytometry (reference value: 68.43%); type: functional
HL-60(TB) [15] = test: Cell cycle arrest in human HL-60(TB) cells assessed as accumulation at G2/M phase at 0.112 uM after 24 hrs by propidium iodide staining based flow cytometry (reference value: 7.29%); type: functional
HL-60(TB) [16] = test: Cell cycle arrest in human HL-60(TB) cells assessed as accumulation at S phase at 0.112 uM after 24 hrs by propidium iodide staining based flow cytometry (reference value: 22.84%); type: functional
HL-60(TB) [17] = test: Induction of apoptosis in human HL-60(TB) cells assessed as live cells at 0.112 uM after 24 hrs by Annexin V-FITC/propidium iodide staining based flow cytometry (reference value: 98.57%); type: functional
HL-60(TB) [18] = test: Induction of apoptosis in human HL-60(TB) cells assessed as early apoptotic cells at 0.112 uM after 24 hrs by Annexin V-FITC/propidium iodide staining based flow cytometry (reference value: 0.84%); type: functional
HL-60(TB) [19] = test: Induction of apoptosis in human HL-60(TB) cells assessed as late apoptotic cells at 0.112 uM after 24 hrs by Annexin V-FITC/propidium iodide staining based flow cytometry (reference value: 0.39%); type: functional
HL-60(TB) [20] = test: Induction of apoptosis in human HL-60(TB) cells assessed as necrotic cells at 0.112 uM after 24 hrs by Annexin V-FITC/propidium iodide staining based flow cytometry (reference value: 0.2%); type: functional
HL-60(TB) [21] = test: Induction of apoptosis in human HL-60(TB) cells assessed as increase in apoptotic cells at 0.112 uM after 24 hrs by Annexin V-FITC/propidium iodide staining based flow cytometry relative to control; type: functional

## CCOC(=O)C1=C(C)NC(SCc2nnc(-c3ccc(Cl)cc3)o2)=NC1c1ccc(Cl)cc1Cl (stereo unspecified)
HL-60(TB) [1]
  IC50: 153 nM
MOLT-4 [2]
  Ratio IC50: 3
MOLT-4 [3]
  Activity: 17.83%
MOLT-4 [4]
  Activity: 38.52%
MOLT-4 [5]
  Activity: 26.61%
MOLT-4 [6]
  Activity: 17.04%
MOLT-4 [7]
  Activity: 82.17%
MOLT-4 [8]
  Activity: 10.48%
MOLT-4 [9]
  Activity: 5.89%
MOLT-4 [10]
  Activity: 1.46%
MOLT-4 [11]
  fold change (FC): 21

## CCOC(=O)C1=C(C)NC(SCc2nnc(-c3ccc(Cl)cc3)o2)=NC1c1ccc(Br)cc1 (stereo unspecified)
HL-60(TB) [1]
  IC50: 143 nM
MOLT-4 [2]
  Ratio IC50: 3

## CCOC(=O)C1=C(C)NC(SCc2nnc(-c3ccc(Cl)cc3)o2)=NC1c1ccc(Cl)cc1 (stereo unspecified)
HL-60(TB) [1]
  IC50: 103 nM
HL-60(TB) [12]
  Ratio IC50: 1.5

## CCOC(=O)C1=C(C)NC(SCc2nnc(-c3ccc(Cl)cc3)o2)=NC1c1cccc(Cl)c1 (stereo unspecified)
HL-60(TB) [1]
  IC50: 56 nM
HL-60(TB) [12]
  Ratio IC50: 2.5
HL-60(TB) [13]
  Activity: 24.72%
HL-60(TB) [14]
  Activity: 32.88%
HL-60(TB) [15]
  Activity: 14.81%
HL-60(TB) [16]
  Activity: 27.59%
HL-60(TB) [17]
  Activity: 75.28%
HL-60(TB) [18]
  Activity: 17.09%
HL-60(TB) [19]
  Activity: 6.67%
HL-60(TB) [20]
  Activity: 1.36%
HL-60(TB) [21]
  fold change (FC): 19.3
